Source: ChEMBL document CHEMBL1121899, “Biological activities of photoaffinity labeling analogues of kinins and their irreversible effects on kinin receptors” (1981)
Where a SMILES comes first, the peptide text is derived from it.

What was measured:
[1] = test system: B2 bradykinin receptor (Oryctolagus cuniculus); assay: Relative affinity against B2 receptor relative to bradykinin
[2] = species: Oryctolagus cuniculus; assay: The compound was tested in vitro (3 uM) on rabbit jugular vein for residual response in absence of ultraviolet light; type: functional
How it was run: (§1)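 Jugular vein strips were treated exactly as in the photolabeling protocol (scavenger 100 µM (4'-amino)Phe plus analogue) but without light. Residual BK response was measured 60 min after the last treatment against reference tissues. Results were discarded if reference tissues lost over 25% sensitivity.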

[3] = target: T1, B1 bradykinin receptor (Homo sapiens) (UniProt P46663); assay: Intrinsic activity was determined; type: functional; details: Oryctolagus cuniculus
T1 sequence (whole entry): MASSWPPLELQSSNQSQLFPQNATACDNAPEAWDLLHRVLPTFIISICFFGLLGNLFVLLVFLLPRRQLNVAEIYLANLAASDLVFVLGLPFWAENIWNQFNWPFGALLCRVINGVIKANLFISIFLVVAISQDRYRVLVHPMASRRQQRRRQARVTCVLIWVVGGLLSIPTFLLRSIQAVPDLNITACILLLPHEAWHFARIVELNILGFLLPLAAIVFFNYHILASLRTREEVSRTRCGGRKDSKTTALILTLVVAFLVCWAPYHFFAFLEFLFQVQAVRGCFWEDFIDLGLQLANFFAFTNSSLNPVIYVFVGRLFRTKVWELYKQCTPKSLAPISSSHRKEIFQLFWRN

[4] = test system: B2 bradykinin receptor (Oryctolagus cuniculus); assay: Agonistic activity (pD2) in rabbit jugular vein expressing B2 receptor relative to bradykinin
[5] = target: T2, B2 bradykinin receptor (Homo sapiens) (UniProt P30411); assay: In vitro 50 % Maximal response in jugular vein expressing B2 receptor; type: functional; details: Oryctolagus cuniculus
T2 sequence (whole entry): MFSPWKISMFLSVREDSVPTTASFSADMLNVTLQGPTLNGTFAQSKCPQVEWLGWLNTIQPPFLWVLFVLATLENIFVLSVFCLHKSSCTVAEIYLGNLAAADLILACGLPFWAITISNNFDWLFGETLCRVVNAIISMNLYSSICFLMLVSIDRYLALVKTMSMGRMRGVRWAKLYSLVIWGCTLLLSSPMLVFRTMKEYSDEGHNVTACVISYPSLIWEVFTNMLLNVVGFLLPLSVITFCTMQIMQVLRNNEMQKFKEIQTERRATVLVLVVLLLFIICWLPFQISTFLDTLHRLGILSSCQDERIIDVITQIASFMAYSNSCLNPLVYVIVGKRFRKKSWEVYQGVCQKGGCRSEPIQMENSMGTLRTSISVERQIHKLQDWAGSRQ
How it was run: (§2)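 Isolated rabbit jugular vein strips were equilibrated about 2 h with protease inhibitor SQ 14225 (100 ng/mL) under incandescent light, with no UV. pD₂ was taken as −log of the half-maximal concentration. Relative affinity is given as percent of BK. Specificity was checked by desensitization with BK or an analogue. Antagonists were given as pA₂ from the ID₅₀ that reduces a double agonist dose to a single-dose response.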

[6] = species: Oryctolagus cuniculus; assay: The compound was tested in vitro (0.1 uM) on rabbit aorta for residual response in presence of ultraviolet light; type: functional; details: in the assay text read “rabbit jugular vein” for “rabbit aorta”
How it was run: (§3)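 Aorta strips in cycloheximide were challenged twice with [des-Arg⁹]BK and checked with 3 µM noradrenaline and 0.2 µM [Sar¹]angiotensin II. They were then incubated with 100 µM (4'-amino)Phe plus the photolabel and irradiated 10 min around 365 nm (18 mW/cm²). This was done once or twice. Residual [des-Arg⁹]BK response at 60 min was expressed as percent of reference tissues.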

[7] = target: T2, B2 bradykinin receptor (Homo sapiens); assay: Percent agonistic activity in rabbit jugular vein expressing B2 receptor relative to bradykinin; type: functional; details: Oryctolagus cuniculus
How it was run: as §2

[8] = species: Oryctolagus cuniculus; assay: The compound was tested in vitro (2.0 uM) on rabbit jugular vein for residual response in absence of ultraviolet light; type: functional
How it was run: as §1

[9] = species: Oryctolagus cuniculus; assay: The compound was tested (0.5 micro M) in vitro on rabbit jugular vein for residual response in presence of ultraviolet light; type: functional
How it was run: (§4)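 Jugular vein strips were challenged twice with BK and checked with 1 µM [Nle¹¹]substance P and 7 µM histamine. They were then incubated with 100 µM (4'-amino)Phe plus the photolabel and irradiated 10 min around 365 nm (18 mW/cm²) at maximal contraction or after 5 min. This was done once or twice. BK response at 60 min was expressed as percent of reference tissues, rechecked every 45 min.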

[10] = test system: B2 bradykinin receptor (Oryctolagus cuniculus); assay: In vitro 50 % Maximal response in rabbit jugular vein expressing B2 receptor
[11] = test system: B2 bradykinin receptor (Oryctolagus cuniculus); assay: In vitro 50 % Maximal response in jugular vein expressing B2 receptor
[12] = species: Oryctolagus cuniculus; assay: Competitive protection towards rabbit jugular vein in the presence of light; type: functional
How it was run: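 Rabbit jugular vein strips (B2), with SQ 14225 100 ng/mL present after about 2 h equilibration. 5 µM BK added before the photolabel, scavenger (4'-amino)Phe 100 µM, and 10 min irradiation around 365 nm (18 mW/cm²). Residual BK response read 60 min after treatment, relative to reference tissues.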

[13] = species: Oryctolagus cuniculus; assay: The compound was tested in vitro (1.0 uM) on rabbit jugular vein for residual response in presence of ultraviolet light; type: functional
How it was run: as §4

[14] = species: Oryctolagus cuniculus; assay: The compound was tested in vitro (0.2 uM) on rabbit jugular vein for residual response in presence of ultraviolet light; type: functional
How it was run: as §4

[15] = species: Oryctolagus cuniculus; assay: Competitive protection towards rabbit aorta in the presence of light; type: functional
How it was run: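 Rabbit aorta strips (B1), with cycloheximide 10 µg/mL present after 3 h equilibration. Tissue pretreated with 50 µM [Leu⁸,des-Arg⁹]BK before the photolabel, scavenger (4'-amino)Phe 100 µM, and 10 min irradiation around 365 nm (18 mW/cm²). Residual [des-Arg⁹]BK response read 60 min after treatment, relative to reference tissues.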

[16] = species: Oryctolagus cuniculus; assay: The compound was tested in vitro on rabbit aorta for residual response in presence of ultraviolet light; type: functional
How it was run: as §3

[17] = species: Oryctolagus cuniculus; assay: In vitro 50 % Maximal response in rabbit aorta expressing B1 receptor; type: functional; details: read-out: ED50 (the source's name)
[18] = species: Oryctolagus cuniculus; assay: The compound was tested in vitro (0.1 uM) on rabbit jugular vein for residual response in presence of ultraviolet light; type: functional
How it was run: as §4

[19] = species: Oryctolagus cuniculus; assay: The compound was tested in vitro on rabbit aorta for residual response in absence of ultraviolet light; type: functional
How it was run: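 Aorta strips were treated as in the photolabeling protocol but without light, or with light alone. Residual [des-Arg⁹]BK response was measured 60 min later against reference tissues. Darkroom testing was done in triplicate for the visible-light-absorbing analogue.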

| Compound | Alpha E [3] | ED50 [5] | Relative affinity [7] | other results |
| --- | --- | --- | --- | --- |
| N#[N+]c1ccc(C[C@H](NC(=O)CNC(=O)[C@@H]2CCCN2C(=O)[C@@H]2CCCN2C(=O)[C@@H](N)CCCN=C(N)N)C(=O)N[C@@H](CO)C(=O)N2CCC[C@H]2C(=O)N[C@@H](Cc2ccccc2)C(=O)N[C@@H](CCCN=C(N)N)C(=O)O)cc1 (HELM PEPTIDE1{R.P.P.G.[N#[N+]c1ccc(C[C@H](N[*:1])C(=O)[*:2])cc1].S.P.F.R}$$$$V2.0) | 1 | 25 nM | – | Relative affinity [1]: 9%; Response [2]: 92%; pD [4]: 7.73 M |
| H-RPPGFSPFR-OH [BRADYKININ] | 1 | 1.65 nM | 100% | Response [6]: 92% |
| N#[N+]c1ccc(C[C@H](NC(=O)[C@@H]2CCCN2C(=O)[C@H](CO)NC(=O)[C@H](Cc2ccccc2)NC(=O)CNC(=O)[C@@H]2CCCN2C(=O)[C@@H]2CCCN2C(=O)[C@@H](N)CCCN=C(N)N)C(=O)N[C@@H](CCCN=C(N)N)C(=O)O)cc1 (HELM PEPTIDE1{R.P.P.G.F.S.P.[N#[N+]c1ccc(C[C@H](N[*:1])C(=O)[*:2])cc1].R}$$$$V2.0) | 1 | 25 nM | 9% | Response [8]: 94% |
| NC(N)=NCCC[C@H](NC(=O)[C@H](Cc1ccccc1)NC(=O)[C@@H]1CCCN1C(=O)[C@H](CO)NC(=O)[C@H](Cc1ccc([N+](=O)[O-])cc1)NC(=O)CNC(=O)[C@@H]1CCCN1C(=O)[C@@H]1CCCN1C(=O)[C@@H](N)CCCN=C(N)N)C(=O)O (HELM PEPTIDE1{R.P.P.G.[O=C([C@H](Cc1ccc([N+](=O)[O-])cc1)N[*:1])[*:2]].S.P.F.R}$$$$V2.0) | 1 | – | 7% | Response [9]: 88%; pD [10]: 7.62 M; ED50 [11]: 24 nM |
| [N-]=[N+]=Nc1ccc(C[C@H](NC(=O)CNC(=O)[C@@H]2CCCN2C(=O)[C@@H]2CCCN2C(=O)[C@@H](N)CCCNC(=N)N)C(=O)N[C@@H](CO)C(=O)N2CCC[C@H]2C(=O)N[C@@H](Cc2ccccc2)C(=O)N[C@@H](CCCNC(=N)N)C(=O)O)cc1 (HELM PEPTIDE1{R.P.P.G.[[N-]=[N+]=Nc1ccc(C[C@H](N[*:1])C(=O)[*:2])cc1].S.P.F.R}$$$$V2.0) | 1 | 10 nM | 17% | Competitive protection [12]: 91; Response [13]: 44% |
| [N-]=[N+]=Nc1ccc(C[C@H](NC(=O)[C@@H]2CCCN2C(=O)[C@H](CO)NC(=O)[C@H](Cc2ccccc2)NC(=O)CNC(=O)[C@@H]2CCCN2C(=O)[C@@H]2CCCN2C(=O)[C@@H](N)CCCN=C(N)N)C(=O)N[C@@H](CCCN=C(N)N)C(=O)O)cc1 (HELM PEPTIDE1{R.P.P.G.F.S.P.[[N-]=[N+]=Nc1ccc(C[C@H](N[*:1])C(=O)[*:2])cc1].R}$$$$V2.0) | 1 | 7 nM | 23% | Response [14]: 85% |
| [N-]=[N+]=Nc1ccc(C[C@H](NC(=O)[C@@H]2CCCN2C(=O)[C@H](CO)NC(=O)[C@H](Cc2ccccc2)NC(=O)CNC(=O)[C@@H]2CCCN2C(=O)[C@@H]2CCCN2C(=O)[C@@H](N)CCCN=C(N)N)C(=O)O)cc1 | 0 | – | – | Competitive protection [15]: 95; Response [16]: 37%; EC50 [17]: 8560 nM |
| NC(N)=NCCC[C@H](NC(=O)[C@H](Cc1ccc([N+](=O)[O-])cc1)NC(=O)[C@@H]1CCCN1C(=O)[C@H](CO)NC(=O)[C@H](Cc1ccccc1)NC(=O)CNC(=O)[C@@H]1CCCN1C(=O)[C@@H]1CCCN1C(=O)[C@@H](N)CCCN=C(N)N)C(=O)O (HELM PEPTIDE1{R.P.P.G.F.S.P.[O=C([C@H](Cc1ccc([N+](=O)[O-])cc1)N[*:1])[*:2]].R}$$$$V2.0) | 1 | 6.6 nM | 25% | Response [18]: 91% |
| N#[N+]c1ccc(C[C@H](NC(=O)[C@@H]2CCCN2C(=O)[C@H](CO)NC(=O)[C@H](Cc2ccccc2)NC(=O)CNC(=O)[C@@H]2CCCN2C(=O)[C@@H]2CCCN2C(=O)[C@@H](N)CCCN=C(N)N)C(=O)O)cc1 | 1 | – | – | Response [19]: 95%; EC50 [17]: 824 nM |
